An excerpt weighted towards active compounds, which were near 1.4% of everything screened.
HNF4A DNA FP – change in binding of human HNF4 alpha to DNA. P41235. HNF4a-FITC DNA binding, fluorescence polarization, 1 h. activity change, % at 10 µM. 360,000 tested, 0.3% active. AID 1224865; in the data active = activity change above about 30%, passing the limit was not always enough
Target sequence (P41235 whole entry, looked up): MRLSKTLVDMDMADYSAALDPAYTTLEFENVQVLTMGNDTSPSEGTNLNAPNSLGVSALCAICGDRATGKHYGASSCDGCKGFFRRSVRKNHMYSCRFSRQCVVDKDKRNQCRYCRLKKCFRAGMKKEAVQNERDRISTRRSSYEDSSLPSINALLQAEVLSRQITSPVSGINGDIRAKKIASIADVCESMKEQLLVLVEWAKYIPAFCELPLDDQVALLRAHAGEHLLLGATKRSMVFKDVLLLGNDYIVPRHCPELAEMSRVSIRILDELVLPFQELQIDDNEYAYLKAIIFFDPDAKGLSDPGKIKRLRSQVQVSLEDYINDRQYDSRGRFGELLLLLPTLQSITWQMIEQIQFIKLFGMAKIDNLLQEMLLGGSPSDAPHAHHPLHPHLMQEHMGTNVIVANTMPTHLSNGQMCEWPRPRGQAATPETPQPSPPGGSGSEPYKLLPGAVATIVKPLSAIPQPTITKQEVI
IDE inh – cellular human IDE inhibition; P14735; HEK cells, FAbetaB cleavage, fluorescence polarization; inhibition, % at 5.59 µM; 320,000 tested, 0.41% active; AID 434962;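 active = percent inhibition above the average of all tested compounds plus 3 SD, set per screening campaign, cut at about 16% in these data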;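 also: IDE supplied by intact live HEK cells; FP after avidin binding of uncleaved biotin substrate so inhibition keeps polarization high; 0% = DMSO wells and 100% = 60 µM reference IDE inhibitor Ii1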
IDE act – boosts human insulin-degrading enzyme activity in HEK cells; P14735; FAbeta-B cleavage, fluorescence polarization; 0% vehicle, 100% cell-free pure enzyme wells; activation, % at 5.96 µM; 340,000 tested, 0.073% active; AID 493087;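 active = activation above the mean of all tested compounds plus 3 SD, set per screening campaign, cut at about 17% in these data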
CSN deneddyl inh – CSN deneddylation inhibition; Purified CSN, SCF-Nedd8-OG deneddylation, fluorescence polarization; inhibition, % at 12.5 µM; 360,000 tested, 0.38% active; AID 651999;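 active = pattern-corrected inhibition above about 35%, with an unprinted fluorescence ratio check between 0.5 and 1.5, limit read from the data, passing the limit was not always enough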;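 also: 0% = enzyme with substrate and 100% = substrate without enzyme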
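Material: human Csn5 produced in HEK293T cells; Input: enzyme 0.24 nM; Reagent: SCFSkp2-Nedd8OG substrate at 10 nM final; Dosing: 12.5 µM compound; Incubation: 90 min reaction at room temperature; Detection: fluorescence polarization of the substrate; Evaluation: % inhibition of substrate cleavage by Csn5; Control set: substrate-only high control, full reaction low control.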
TPT1 inh – C. albicans TPT1 enzyme inhibition; recombinant caTPT1, FP RNA substrate dephosphorylation; inhibition, % at 5 µM; 300,000 tested, 0.81% active; AID 1962;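 active = inhibition above the mean of all tested compounds plus 3 SD, set per screening campaign, cut at about 24% in these data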;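 also: plate controls were DMSO alone for no effect and ferristatin control at 100 nM for full effect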
caTPT1 confirm – confirmation of Candida albicans TPT1 inhibitors. shares compounds with TPT1 inh. recombinant caTPT1, fluorescence polarization, RNase T1 coupled. inhibition, % at 5 µM. 2,400 tested, 74% active. AID 2149;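 active = inhibition above the primary screen limit, the mean inhibition of all tested compounds plus 3 SD, cut at about 25% in these data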
RNase T1 counter – blocks Aspergillus oryzae RNase T1, a TPT1 counter-screen | shares compounds with TPT1 inh | RNase T1 cleavage, fluorescence polarization, 1536-well | inhibition, % at 5 µM | 2,400 tested, 83% active | AID 2153;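 active = inhibition above the solvent-only control well mean plus 3 SD, limit set per screening run, cut at about 23% in these data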;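 also: plate controls were DMSO wells with enzyme for no effect and wells without RNase T1 for full effect; inhibitors block cleavage so intact labeled substrate keeps polarization high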
Target sequence (P00651 whole entry, looked up): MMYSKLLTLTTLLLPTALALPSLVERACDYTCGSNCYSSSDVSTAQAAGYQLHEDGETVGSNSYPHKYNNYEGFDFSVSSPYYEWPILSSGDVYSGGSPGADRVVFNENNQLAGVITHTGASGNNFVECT
Numbers without * were called inactive; nt = not tested or not shown.

SMILES	HNF4A DNA FP	IDE inh	IDE act	CSN deneddyl inh	TPT1 inh	caTPT1 confirm	RNase T1 counter
COc1ccc(C2SCC(=O)Nc3c2c(C)nn3-c2ccccc2)cc1OC (configuration not stated)	1.9	1.2	-2.2	0.0	-4.2	nt	nt
COc1ccc(CN2C(=O)CC(=O)NC2=O)cc1	10.5	10.6	1.0	-0.4	24.4*	18.3	24.5*
CC(C)OCCCNC(=O)c1c(N)n(Cc2cccs2)c2nc3ccccc3nc12	3.6	-8.4	7.9	6.8	26.5*	10.3	12.4
COC(=O)c1ccccc1N=Cc1c(O)[nH]c(=O)[nH]c1=O	3.1	-5.0	-1.0	-0.9	0.2	nt	nt
COc1ccc(C2SCC(=O)Nc3c2c(C)nn3C2CCOC(C)(C)C2)cc1OC (configuration not stated)	0.6	0.9	0.5	-1.4	26.8*	17.9	24.7*
O=C1NC(=O)C(=Cc2ccc(N3CCOCC3)cc2)C(=O)N1	-0.5	-2.2	-6.6	-2.7	-2.9	nt	nt
CC(=O)Nc1ccc(S(=O)(=O)N2Cc3ccccc3-n3nncc3C2)cc1	4.5	nt	nt	-5.0	nt	nt	nt
CCCCN1C(=O)/C(=C/c2ccc(N3CCCCCC3)cc2)C(=O)NC1=S	nt	-0.5	nt	nt	36.5*	32.7*	43.1*
O=C(/C=C/c1c[nH]c2ccccc12)c1c(O)n(CCc2ccccc2)c(=O)[nH]c1=O	-95.7	-5.3	nt	-75.0	169.0*	176.8*	161.9*
COc1ccc(Cn2c(N)c(C(=O)NCc3ccco3)c3nc4ccccc4nc32)cc1OC	10.6	0.3	-2.5	57.2*	28.2*	6.7	12.2
Cc1ccc(-n2c(O)c(/C=N/NC(=O)c3ccncc3)c(=O)[nH]c2=O)cc1	18.6	6.5	0.2	10.4	30.0*	46.8*	56.4*
O=C1NCN(c2ccccc2)C12CCN(C(c1ccnc3ccccc13)c1nnnn1C1CCCCC1)CC2 (configuration not stated)	2.1	nt	nt	1.1	nt	nt	nt
COc1cccc(C)c1NC1=NCCO1	1.5	nt	nt	1.6	nt	nt	nt
CN1CCN(CCOC2c3ccccc3CSc3ccc(Cl)cc32)CC1 (configuration not stated)	-0.9	-0.2	0.8	6.0	55.4*	3.2	8.6
CCCNC(=O)c1c(N)n(Cc2ccco2)c2nc3ccccc3nc12	nt	10.3	nt	nt	15.4	nt	nt
CCCCn1c(O)c(/C=N/NC(=O)c2ccncc2)c(=O)[nH]c1=S	47.9*	1.1	5.6	26.8	29.6*	19.8	28.5*
COCCCn1c(N)c(C(=O)OCCOC)c2nc3ccccc3nc21	4.8	2.8	0.9	0.8	-3.1	nt	nt
COc1ccc(N2C(=O)CC(=O)NC2=O)cc1	1.6	2.3	-1.9	-0.7	2.9	nt	nt
O=c1[nH]c2ccccc2n1C1CCN(C(CCc2ccccc2)c2nnnn2C2CCCCC2)CC1 (configuration not stated)	1.7	nt	nt	1.0	nt	nt	nt
COc1ccccc1-n1c(O)c(/C=C2\C=Nc3ccccc32)c(=O)[nH]c1=O	1.1	1.9	0.9	3.6	28.7*	15.3	22.2*
COc1ccc2[nH]c3c(c2c1)CCN=C3C	14.3	1.8	-1.9	6.2	32.8*	12.8	18.0
Clc1ccc2c(c1)C(OC1CN3CCC1CC3)c1ccccc1CS2 (configuration not stated)	0.0	7.6	-3.3	-0.7	-0.5	nt	nt
O=C1NC(=O)C(=Cc2ccc(-c3ccc(F)cc3O)o2)C(=O)N1	-0.8	6.8	0.4	-2.3	25.1*	42.5*	62.9*
NC(Cc1ccc(F)cc1)c1csc(Nc2ncccn2)n1 (configuration not stated)	2.5	nt	nt	-2.4	nt	nt	nt
O=c1[nH]c(=O)n(-c2ccc(Cl)cc2)c(O)c1C=Nc1ccc(S(=O)(=O)Nc2nccs2)cc1	3.9	7.2	-5.1	11.9	31.0*	37.3*	51.8*
SMILES	HNF4A DNA FP	IDE inh	IDE act	CSN deneddyl inh	TPT1 inh	caTPT1 confirm	RNase T1 counter
CCC(C)N1C(=O)/C(=C\c2ccc(N3CCCCCC3)cc2)C(=O)NC1=S (configuration not stated)	8.0	4.1	7.1	23.8	24.9*	37.1*	57.8*
Cn1c(O)c(/C=N/NC(=O)c2ccncc2)c(=O)n(C)c1=S	14.3	2.6	nt	21.8	116.3*	100.7*	110.5*
O=C1NC(=O)C(CCc2ccncc2)(Cc2ccc([N+](=O)[O-])cc2)C(=O)N1	3.5	8.1	3.6	2.2	28.0*	1.8	4.4
CCOC(=O)c1c(-n2c(C)cc(/C=C3\C(=O)NC(=O)N(C)C3=O)c2C)sc2c1CCCC2	2.2	6.9	2.0	1.9	17.3	nt	nt
C=CCn1c(O)c(/C=C2\C=Nc3ccccc32)c(=O)[nH]c1=O	1.3	-3.0	nt	7.7	35.5*	13.5	20.6
CCCCCN1C(=O)c2cc(OC)ccc2[C@@]2(C(=O)OCC)Cc3cc(OC)ccc3[C@@H]12	1.8	nt	nt	-2.6	nt	nt	nt
CN(Cc1cccc(-c2ccncc2)c1)C(=O)Oc1ccccc1Cc1ccccc1	-1.4	nt	nt	2.7	nt	nt	nt
Cc1ccc(C)c(Cn2c(C(=O)O)c(C=O)c3ccccc32)c1	163.6	9.0	0.7	116.4	123.5*	142.6*	137.0*
O=C(N/N=C/c1c(O)n(-c2ccccc2)c(=O)[nH]c1=O)c1ccncc1	7.4	-1.7	-8.2	10.8	15.9	nt	nt
Cc1nc2cc(OC(=O)N(C)Cc3cccc(-c4ccncc4)c3)ccc2s1	3.1	nt	nt	2.2	nt	nt	nt
CN1C(=O)/C(=C\c2ccc(N3CCCCCC3)cc2)C(=O)NC1=S	10.3	4.3	1.8	12.3	7.2	nt	nt
CC(C)(OOC1(c2ccccc2)NC(=O)c2ccccc21)c1ccccc1 (configuration not stated)	2.6	nt	nt	-1.5	nt	nt	nt
CC1CN1c1cc2c(c3c1ccn3C)C1CCC2C1 (configuration not stated)	-0.2	nt	nt	4.1	nt	nt	nt
CCCOc1ccccc1OCC(=O)N1CCN(CC(=O)N2CCOCC2)CC1	1.8	nt	nt	-3.2	nt	nt	nt
Cc1cccc(N2C(=O)NC(=O)/C(=C/c3ccc([N+](=O)[O-])o3)C2=O)c1	nt	2.0	nt	nt	27.8*	17.5	17.9
Cc1cc(/C=C2\C(=O)NC(=O)N(c3ccc(Cl)cc3)C2=O)c(C)n1-c1sc2c(c1C#N)CCCC2	5.3	4.0	-3.4	26.8	45.8*	18.6	27.5*
COc1ccc(C(c2nnnn2C2CCCC2)N2CCC3(CC2)C(=O)NCN3c2ccccc2)cc1 (configuration not stated)	-0.8	nt	nt	-2.3	nt	nt	nt
CC(C)CNC(=O)c1c(N)n(Cc2ccco2)c2nc3ccccc3nc12	3.5	11.6	0.2	16.6	28.5*	16.1	23.0*
CCOc1ccc(-n2c(O)c(/C=C3\C=Nc4ccccc43)c(=O)[nH]c2=O)cc1	-7.6	0.8	-2.3	-0.6	22.9	nt	nt
Cc1cccc(-n2c(O)c(C=Nc3ccc(S(N)(=O)=O)cc3)c(=O)[nH]c2=O)c1	-2.6	2.3	-2.5	-5.6	29.5*	8.1	10.8

Screening results (PubChem BioAssay)
